Assay results from ChEMBL document CHEMBL1821616, “New insights into the structural requirements for pro-apoptotic agents based on 2,4-diaminoquinazoline, 2,4-diaminopyrido[2,3-d]pyrimidine and 2,4-diaminopyrimidine derivatives” (Eur J Med Chem, 2011).
Activity calls are given as the source filed them. The rule behind the calls is not given here.

Tests used:
[1] = tested on: MDA-MB-231; experiment: Induction of apoptosis in human MDA-MB-231 cells assessed as DNA fragmentation after 24 hrs by ELISA relative to control; format: functional
How it was run: (§1)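 DNA fragmentation was measured with the Cell Death Detection ELISA Plus kit after treatment of cultured tumour cells. The signal is expressed relative to untreated control cultures, which are set to 1.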

[2] = tested on: T-24; experiment: Cytotoxicity against human T24 cells after 72 hrs by neutral red dye assay; format: functional, cell-based; conditions: T-24, 72 h
How it was run: (§2)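 Human tumour cells were grown as monolayers with 10% FBS and penicillin/streptomycin at 37 °C in 5% CO2 (HT-29 and T-24 in McCoy's, MDA-MB-231 in Leibovitz). They were exposed to compound in DMSO (≤0.5% v/v final) at screening concentrations of 20 and 100 μM for 72 h and read by neutral red uptake. Survival is relative to cells given DMSO only, in triplicate.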

[3] = tested on: T-24; experiment: Induction of apoptosis in human T24 cells assessed as DNA fragmentation after 48 hrs by ELISA relative to control; format: functional; how it was run: as §1
[4] = tested on: T-24; experiment: Cytotoxicity against human T24 cells assessed as cell survival at 100 uM after 72 hrs by neutral red dye assay; format: functional; conditions: T-24, 72 h, read-out: Survival
How it was run: (§3)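 HT-29 and T-24 cells were grown in McCoy's medium and MDA-MB-231 in Leibovitz, each with 10% FBS plus penicillin/streptomycin, as monolayers at 37 °C in 5% CO2. Compounds in DMSO (≤0.5% v/v final) were applied for 72 h. Survival was read by neutral red uptake against 0.5% DMSO-treated cells, as the mean of triplicates.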

[5] = tested on: HT-29; experiment: Cytotoxicity against human HT-29 cells after 72 hrs by neutral red dye assay; format: functional, cell-based; conditions: HT-29, 72 h; how it was run: as §2
[6] = tested on: MDA-MB-231; experiment: Cytotoxicity against human MDA-MB-231 cells assessed as cell survival at 100 uM after 72 hrs by neutral red dye assay; format: functional; conditions: MDA-MB-231, 72 h, read-out: Survival; how it was run: as §3
[7] = tested on: MDA-MB-231; experiment: Cytotoxicity against human MDA-MB-231 cells after 72 hrs by neutral red dye assay; format: functional, cell-based; conditions: MDA-MB-231, 72 h; how it was run: as §2
[8] = tested on: HT-29; experiment: Cytotoxicity against human HT-29 cells assessed as cell survival at 100 uM after 72 hrs by neutral red dye assay; format: functional; conditions: HT-29, 72 h, read-out: Survival; how it was run: as §3
[9] = tested on: HT-29; experiment: Induction of apoptosis in human HT-29 cells assessed as DNA fragmentation after 48 hrs by ELISA relative to control; format: functional; how it was run: as §1
[10] = Cytotoxicity against human CRL11233 cells assessed as cell survival at 20 to 100 uM after 72 hrs by neutral red dye assay; format: cell-based; conditions: read-out: Survival
How it was run: (§4)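 The non-tumoral lines were grown with 10% FBS plus penicillin/streptomycin, as monolayers at 37 °C in 5% CO2: CRL-8799 in MEG medium and CRL-11233 in BEGM. Compounds in DMSO (≤0.5% v/v final) were applied for 72 h. Survival was read by neutral red uptake against 0.5% DMSO solvent-treated controls, as the mean of triplicates.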

[11] = Cytotoxicity against human CRL8799 cells assessed as cell survival at 20 to 100 uM after 72 hrs by neutral red dye assay; format: cell-based; conditions: read-out: Survival; how it was run: as §4

Row | SMILES | fold change (FC) [1] | IC50 [2] [µM] | fold change (FC) [3] | viability at 100 µM [4] [%] | IC50 [5] [µM] | viability at 100 µM [6] [%] | IC50 [7] [µM] | viability at 100 µM [8] [%] | fold change (FC) [9] | Activity [9] | Activity [1] | Activity [3] | viability at 72 h, up to 100 µM [10] [%] | viability at 72 h, up to 100 µM [11] [%]
1 | CCCCNc1nc(SCC)nc2ncccc12 | 2.2 | 20.9 | 1.5 | < 45 | 25.3 | < 45 | 9.2 | < 45 | 1.2 |  |  |  |  | 
2 | CCNc1nc(SCC)nc2ncccc12 | 2 | 20.1 | 1.3 | < 45 | 26.2 | < 45 | 18.7 | < 45 |  | inactive |  |  |  | 
3 | CCCCCCNc1nc(NCCCCCC)c2ccccc2n1 |  | 23.3 |  | < 45 | 5.81 | < 45 | 7.56 | < 45 |  | inactive | inactive | inactive | 0 | 2
4 | CCCNc1nc(NCCC)c2ccccc2n1 |  | 28.9 | 2 | < 45 | 18.9 | < 45 | 4.43 | < 45 |  | inactive | inactive |  | 66 | 0
5 | CCCCCCNc1nc(NCCCCCC)c2cccnc2n1 |  | 4.6 |  | < 45 | 4.23 | < 45 | 2.1 | < 45 |  |  |  |  |  | 
6 | CCCCCCNc1nc(SC(C)C)nc2ncccc12 | 2.9 | 15.8 | 1.6 | < 45 | 20.2 | < 45 | 4.5 | < 45 |  |  |  |  |  | 
7 | CCCCNc1nc(SC(C)C)nc2ncccc12 | 1.3 | 12.3 |  | < 45 | 32.1 | < 45 | 15.7 | < 45 |  | inactive |  | inactive |  | 
8 | CCCCCNc1nc(NCCCCC)c2cccnc2n1 | 2.8 | 0.7 | 4.4 | < 45 | 0.58 | < 45 | 1.2 | < 45 | 0.9 |  |  |  | 54 | 100
9 | Cc1ccc(CNc2nc(NCc3ccc(C)cc3)c3cccnc3n2)cc1 | 4 | 5 | 2.7 | < 45 | 7.5 | < 45 | 3.2 | < 45 |  | inactive |  |  | 100 | 95
10 | CCCCNc1nc(SCCCC)nc2ncccc12 |  | 10.6 | 3.7 | < 45 | 13.6 | < 45 | 8.4 | < 45 |  | inactive |  |  |  | 
11 | CCCCNc1nc(NCCCC)c2ccccc2n1 |  | 19.3 |  | < 45 | 6.96 | < 45 | 1.09 | < 45 | 1.5 |  | inactive | inactive | 1 | 4
12 | Clc1ccc(CNc2nc(NCc3ccc(Cl)cc3)c3cccnc3n2)cc1 | 1.3 | 11 | 1.9 | < 45 | 15 | < 45 | 8.3 | < 45 |  | inactive |  |  | 100 | 0
13 | CCCCCCNc1nc(SCCCCC)nc2ncccc12 |  | 18.5 |  | < 45 | 18.4 | < 45 | 9 | < 45 |  | inactive |  | inactive |  | 
14 | COc1ccc(CNc2ccnc(NCc3ccc(OC)cc3)n2)cc1 | 2.4 | 18.7 | 1.5 | < 45 | 12.6 | < 45 | 1.5 | < 45 | 1.9 |  |  |  |  | 0
15 | CCCCCCCNc1nc(SC(C)C)nc2ncccc12 |  | 8 | 1.5 | < 45 | 24.4 | < 45 | 7 | < 45 |  | inactive |  |  |  | 
16 | Clc1ccc(CNc2ccnc(NCc3ccc(Cl)cc3)n2)cc1 | 2.2 | 8.5 |  | < 45 | 9.8 | < 45 | 2 | < 45 | 2.7 |  |  | inactive |  | 0
